GPR7 antag – blocks human GPR7 receptor signaling; P48145; GPR7-expressing cells, fluorescence antagonist assay; inhibition, % at 4.4 µM; actives 1.1% (n = 290,000); AID 1861; in the data active means inhibition above about 16%, passing the limit was not always enough;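 further: cells stimulated with the agonist NPW; 0% = agonist with vehicle and 100% = vehicle without agonist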
EBNA-1 inhibitor – blocks EBNA-1 binding to DNA | inhibition, % at 14.8 µM | EBNA-1 DNA binding, fluorescence polarization | actives 0.34% (n = 300,000) | AID 1950; in the data active means inhibition above about 28%
ZTA counter – ZTA (EBV) inhibition in EBNA-1 counter-screen | P03206 | ZTA-DNA binding, fluorescence polarization | inhibition, % at 11 µM | actives 0.15% (n = 320,000) | AID 2234; in the data active means inhibition above about 33%
HCV NS3 hel inh – blocks Hepatitis C virus NS3 helicase unwinding; NS3 helicase DNA unwinding, Cy5 molecular beacon fluorescence; inhibition, % at 10.9 µM; actives 0.56% (n = 290,000);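 active means inhibition above the mean of all tested compounds plus 3 SD, set per campaign, cut at about 35% in these data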;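 further: 0% = DMSO wells and 100% = thioflavine S control wells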
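assay system = NS3 helicase fragment of HCV | buffer or medium = MOPS pH 6.5, MgCl2, DTT, Tween20, BSA | timing = 60 min unwinding reaction at 25 °C after ATP addition | signal = Cy5 beacon fluorescence read at start and 1 h | read-out basis = % inhibition of unwinding | control set = low DMSO, high thioflavine S at 110 µM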
EBV gp42 block – EBV gp42 inhibition | Fluorescence polarization binding assay, mP read-out | inhibition, % (tested at 21.74 µM) | actives 0.42% (n = 220,000) | AID 1085; in the data active means inhibition above about 50%
Target sequence (Q1HVG2 whole entry, looked up): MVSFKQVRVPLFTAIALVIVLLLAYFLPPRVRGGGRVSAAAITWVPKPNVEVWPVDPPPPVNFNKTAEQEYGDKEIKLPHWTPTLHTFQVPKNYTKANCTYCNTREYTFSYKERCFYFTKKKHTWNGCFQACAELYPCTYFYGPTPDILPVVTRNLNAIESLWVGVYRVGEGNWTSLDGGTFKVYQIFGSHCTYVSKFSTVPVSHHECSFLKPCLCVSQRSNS
HCV core dimer – HCV core protein dimerization inhibition; AID 1899; TR-FRET GST/Flag-core106 dimerization, 1536-well; actives 0.33% (n = 300,000); inhibition, % at 5 µM;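 active means inhibition above the mean of all tested compounds plus 3 SD, set per screening campaign, cut at about 45% in these data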
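Assay system: Tagged HCV core106 pair (GST and Flag) | Buffer or medium: KF-containing HEPES buffer, pH 7.45, DTT, CHAPS, BSA | Also added: Eu donor and XL665 acceptor anti-tag antibodies | Dosing: One concentration, 5 µM, in 0.5% DMSO | Timing: 4 h at 22.5 °C | Technique: TR-FRET 671 and 617 nm emission | Repeats: Singlicate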
* = called active by the depositor; / = no result shown. A selection: hits, their analogues and other compounds. The true share with any hit is near 2.3%.

SMILES	GPR7 antag	EBNA-1 inhibitor	ZTA counter	HCV NS3 hel inh	EBV gp42 block	HCV core dimer
O=C(NCc1cccnc1)c1ccc(COc2ccccc2Cl)o1	22	6	4	6	-22	1
CCN(CCNC(=O)C1CCN(Cc2nc(-c3ccc(Cl)cc3)oc2C)CC1)c1ccccc1	53*	-2	18	-47	4	2
CCOc1ccc(-c2csc(NC(=O)CSC3=NC(=O)CN3C(C)=O)n2)c2ccccc12	-10	0	4	9	130*	12
CCCCn1c(=O)[nH]c(=O)c2c1nc(-c1ccc(C#N)cc1)n2C1CCCC1	-18	3	12	-3	-9	58*
O=C(/C=C/c1ccco1)N1CCCC(c2ccccc2)C1 (centres undefined)	-3	6	6	28	-13	48*
CCOC(=O)c1c(NS(C)(=O)=O)sc2c1CCC(C)C2 (centres undefined)	-17	4	-1	8	-8	25
CCN(CC)CCN(C(=O)C1=COCCO1)c1nc2c(OC)ccc(OC)c2s1	10	1	-3	-4	/	-8
Cc1ccc2nc(NS(C)(=O)=O)sc2c1	1	-1	-4	-3	-17	0
CC(OC(=O)c1c2c(nc3ccccc13)/C(=C\c1ccc3c(c1)OCO3)CCC2)C(=O)Nc1ccc(S(N)(=O)=O)cc1 (centres undefined)	3	/	/	16	149*	/
COc1ccc(N=Cc2cc(Cc3ccccc3Cl)cc([N+](=O)[O-])c2O)cc1OC	-10	-2	-3	22	104*	2
C#CCn1c(=NC(=O)c2sc3ccccc3c2Cl)sc2cc(S(N)(=O)=O)ccc21	-1	35*	4	4	-11	66*
N#C/C(=C(/O)COC(=O)c1ccc2c(c1)OCCO2)c1nc2ccccc2[nH]1	-12	9	9	0	4	58*
COc1ccc(NC(=O)Cc2nnc(SCC(=O)NC3=NCCS3)n2C)cc1	-8	6	10	5	/	5
CCCN1C(=O)c2cccc3c(N4CCCCC4)ccc(c23)C1=O	11	-1	-4	13	80*	-2
O=C1CC(N2CCN(S(=O)(=O)c3cccc(C(F)(F)F)c3)CC2)C(=O)N1Cc1ccccc1 (centres undefined)	25*	0	9	-4	8	1
CC1CCCC(NC(=O)CCS(=O)(=O)c2ccc3c(c2)NC(=O)CS3)C1C (centres undefined)	-13	-4	-2	-3	/	1
CCn1c2ccccc2c2cc(NC(=O)c3ccc(=O)oc3)ccc21	-8	-2	7	-2	127*	15
Cc1nc(SCC(=O)NC2CC2)c2c(C)c(C)sc2n1	0	-3	2	4	/	0
Cc1ccccc1OCC(=O)N/N=C/c1ccco1	13	1	-1	9	3	-6
O=C(/C=C/c1ccco1)NCC1(c2ccccc2)CCCC1	-8	7	-16	36	-18	-1
N#Cc1ccc(-c2cccs2)nc1SCc1cccnc1	12	-4	-7	-7	1	8
CCn1c(SCC(=O)Nc2sc3c(c2C(N)=O)CCC(C)C3)nnc1-c1ccco1 (centres undefined)	-2	8	1	32	-9	56*
CC(C)Cn1c(-c2ccco2)csc1=Nc1cccnc1	3	6	0	31	3	50*
O=C(NCc1ccccc1CN1CCCC1)c1cc2ccccc2o1	/	/	5	/	/	/
CC(C)CC1NC(=O)N(CC(=O)N2CCN(S(=O)(=O)c3ccccc3)CC2)C1=O (centres undefined)	-9	-4	-12	0	-53	-6
COc1ccc2cc3c(N)nn(C(=O)c4cccc([N+](=O)[O-])c4)c3nc2c1	-8	8	-13	4	24	58*
C[C@H](NC(=O)c1ccccc1Cl)C(=O)Nc1ccccc1F	-1	6	10	-4	/	-10
N#Cc1c(Cl)c(Cl)c2nnc(-c3ccc(Br)cc3)n2c1Cl	-5	8	-18	23	44	4
COc1ccccc1NC(=O)CC(c1ccc(OC(C)C)cc1)c1ccccc1OC (centres undefined)	-4	-4	11	-16	70*	7

Screening data: PubChem BioAssay, several laboratories
